Assay results gathered from unrelated publications.
Target: Mitogen-activated protein kinase kinase kinase 4 (MAP3K4, Homo sapiens, UniProt Q9Y6R4)

O=C(Nc1c[nH]nc1C(=O)NC1CCNCC1)c1cc(F)cc(F)c1
remaining binding (binding; competition with immobilised ligand; 1 µM): 100%

O=C(NCCCN1CCOCC1)c1ccc(Nc2ncc(Cl)c(-c3ccc(Cl)s3)n2)cc1
remaining binding (binding; competition with immobilised ligand; 1 µM): 54%

Nc1ncc2c(n1)-c1c([nH]c3ccc(C#CC4CC4)cc13)CCCC2
remaining binding (binding; competition with immobilised ligand; 1 µM): 92%

Cc1cnc(Nc2ccc(C(=O)N3CCC(N4CCCC4)CC3)cc2)nc1-c1cc2ccccc2s1
remaining binding (binding; competition with immobilised ligand; 1 µM): 32%

Cc1nc(N2CC[C@@H](O)C2)ncc1-c1cc(C(F)(F)F)cc2[nH]ncc12
remaining binding (binding; competition with immobilised ligand; 1 µM): 100%

COc1ccnn2ncc(-c3ccnc(N(C)C)n3)c12
remaining binding (binding; 1 µM): 100%

CN(C)C(=O)Cn1cc(-c2nc(C3(c4ccc(-c5cnc(N)nc5)cc4)CC3)no2)cn1
remaining binding (cell-free assay; competition with immobilised ligand; 1 µM): 92%

C[C@@H](c1ccc(-n2cnc3c(N)ncnc32)cc1)N1CCc2nn(C)c(Cc3ccccc3)c2C1=O
remaining binding (binding; competition with immobilised ligand; 0.1 µM): 100%

C=CC(=O)N1CCC(C(=O)NCC(=O)N2CCN(c3nc(-c4cnc(N)nc4C(F)F)nc(N4CCOCC4)n3)CC2)CC1
remaining binding (binding; competition with immobilised ligand; 1 µM): 100%

CN(C)c1nccc(-c2cnn3ncccc23)n1
remaining binding (binding; 1 µM): 100%

O=C(c1ccc(Nc2ncc(Cl)c(-c3ccc(Cl)s3)n2)cc1)N1CCC(N2CCCC2)CC1
remaining binding (binding; competition with immobilised ligand; 1 µM): 61%

c1cncc(-c2cccc(Nc3nccc(NC4CCCCC4)n3)c2)c1
remaining binding (binding; competition with immobilised ligand; 10 µM): 88%

C[C@@H]1CCN(c2nccc(-c3cnn4ncccc34)n2)C1
remaining binding (binding; 1 µM): 100%

COc1cnc(Nc2cccc(S(N)(=O)=O)c2)nc1N1CCN(c2ccccc2)CC1
remaining binding (binding; competition with immobilised ligand; 1 µM): 100%

Cc1c[nH]c2nccc(Oc3c(F)cc(Nc4cc(Cl)nc(N)n4)cc3F)c12
remaining binding (cell-free assay; competition with immobilised ligand; 0.1 µM): 100%

N[C@@H]1CCN(c2nccc(-c3cnn4ncccc34)n2)C1
remaining binding (binding; 1 µM): 100%

C[C@@H]1CN(c2cc(-c3n[nH]c4ccc(OC5(C)CC5)cc34)ncn2)C[C@H](C)O1
remaining binding (cell-free assay; competition with immobilised ligand; 0.1 µM): 100%

CCN1CCN(Cc2ccc(C(=O)Nc3ccc(C)c(Oc4ccc5c(c4)CC(=O)N5)c3)cc2C(F)(F)F)CC1
remaining binding (binding; competition with immobilised ligand; 1 µM): 100%

O=C(O)[C@H]1[C@H](Cn2nnc3ccccc3c2=O)CC[C@@H]1C(=O)c1ccc(OCCC2CCOCC2)cc1
remaining binding (cell-free assay; competition with immobilised ligand; 1 µM): 100%

CN(C)c1ncc(F)c(-c2cnn3ncccc23)n1
remaining binding (binding; 1 µM): 100%

O=C(N[C@H]1CCCCC/C=C\C2C[C@@]2(C(=O)O)NC(=O)[C@@H]2C[C@@H](Oc3ccncc3)CN2C1=O)OC1CCCC1 (stereo partly drawn)
remaining binding (binding; competition with immobilised ligand; 1 µM): 91%

C[C@@H]1CN(c2ccc3ncc(-c4ccc5[nH]nc(C6CC6)c5c4)n3n2)C[C@H](C)O1
remaining binding (binding; competition with immobilised ligand; 50 nM): 100%

F[C@@H]1CCN(c2nccc(-c3cnn4ncccc34)n2)C1
remaining binding (binding; 1 µM): 78%

CSc1cccnc1N1CCN(Cc2nc3ccccc3[nH]2)CC1
remaining binding (cell-free assay; competition with immobilised ligand; 1 µM): 100%
